This assay in a line: Inhibition of Bacillus pasteurii urease using urea substrate assessed as reduction in ammonia production after 15 mins by indophenol's method. The arrangement: species or system Sporosarcina pasteurii. In a few lines: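 One unit of B. pasteurii urease in buffer containing 100 mM urea, incubated with test compound (added as 1 mM solution) at 30 °C for 15 min. Ammonia was measured by the indophenol method: phenol reagent and alkali reagent were added, and the increase in absorbance at 630 nm was read after 50 min on a plate reader.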
For the molecule `O=C1NC(=S)NC(=O)C1=Cc1c[nH]c2ccccc12`, the IC50 (in general, the concentration needed to halve the response being measured) stood at 171 µM.

Take `CN(C)c1ccc(C=C2C(=O)NC(=S)NC2=O)cc1`: the 50% inhibitory concentration (IC50) was found to be 58.5 µM.

Regarding `O=C1NC(=S)NC(=O)C1=Cc1ccc(O)cc1O`, the half-inhibitory concentration (IC50) worked out at 32.1 µM. The result for `O=C1NC(=S)NC(=O)C1=Cc1ccc(O)c(O)c1` reads 1.61 µM. As to `COc1ccc(C=C2C(=O)NC(=S)NC2=O)cc1O`, the half-maximal inhibitory concentration (IC50) was found to be 22.8 µM. As to `O=C1NC(=S)NC(=O)C1=Cc1ccc(O)c(O)c1O`, the IC50 worked out at 25.2 µM. The result for `COc1cc(C=C2C(=O)NC(=S)NC2=O)cc(OC)c1O` reads 46.5 µM.

Regarding `COc1cc(Br)c(C=C2C(=O)NC(=S)NC2=O)cc1OC`, the IC50 was 47.3 µM. The result for `O=C1NC(=S)NC(=O)C1=Cc1cccs1` reads 21.5 µM.

For the molecule `CSc1ccc(C=C2C(=O)NC(=S)NC2=O)cc1`, the IC50 was 18.1 µM.

In the case of `O=C1NC(=S)NC(=O)C1=Cc1c(Cl)c2cc(Br)ccc2oc1=O`, the IC50 turned out to be 62.8 µM. As for `O=C1NC(=S)NC(=O)C1=Cc1ccncc1`, the concentration for half-maximal inhibition (IC50) turned out to be 16 µM. The figure for `Cc1cccc(C=C2C(=O)NC(=S)NC2=O)n1` is 16 µM; for `COc1cc(C=C2C(=O)NC(=S)NC2=O)c(OC)cc1Br` it is 43.3 µM; for `COc1cc(C=C2C(=O)NC(=S)NC2=O)cc(I)c1O` it is 42.5 µM. The result for `O=C1NC(=S)NC(=O)C1C=C1c2ccccc2Cc2ccccc21` reads 137 µM; that for `O=C1NC(=S)NC(=O)C1=Cc1cc(Cl)cc(Cl)c1O`, 50.3 µM.

As to `Nc1ccccc1C=C1C(=O)NC(=S)NC1=O`, the IC50 was found to be 32.3 µM. Regarding `O=C1NC(=S)NC(=O)C1=Cc1ccc(C=C2C(=O)NC(=S)NC2=O)cc1`, the IC50 is 6.7 µM. The figure for `O=C1NC(=S)NC(=O)C1=Cc1cc(Br)c(O)c(Br)c1` is 10.6 µM; for `Cc1ccccc1C=C1C(=O)NC(=S)NC1=O` it is 42.1 µM; for `CCOc1ccc(C=C2C(=O)NC(=S)NC2=O)cc1` it is 29.4 µM. Regarding `COc1cccc(C=C2C(=O)NC(=S)NC2=O)c1O`, the IC50 worked out at 19.2 µM.

For the molecule `Cc1ccc(C=C2C(=O)NC(=S)NC2=O)o1`, the IC50 was determined as 18.2 µM. The figure for `COc1ccc(O)c(C=C2C(=O)NC(=S)NC2=O)c1` is 32.7 µM. The figure for `O=C1NC(=S)NC(=O)C1=Cc1c(O)ccc2ccccc12` is 21.4 µM; for `COc1ccc(C=C2C(=O)NC(=S)NC2=O)cc1OC` it is 14.3 µM. The result for `NC(N)=S` [THIOUREA] reads 21 µM.

These data come from ChEMBL document CHEMBL3352291, “Synthesis and structure-activity relationship of thiobarbituric acid derivatives as potent inhibitors of urease” (Bioorg Med Chem, 2014).
